Compound activity from PubChem BioAssay.
Rows were chosen to be rich in hits. Some 1.1% of all compounds tested hit in one or more screens of this group.
FXIIa inh: inhibitors of human coagulation factor XIIa; P00748; purified FXIIa, Boc-QGR-AMC fluorogenic substrate, 2 h; inhibition, % at 5 µM; 220,000 compounds, 0.3% hits; AID 800; in the data active means inhibition above about 40%;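 further: 0% = enzyme with no compound and 100% = blank without enzyme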
Furin inhibitor: human furin inhibition | P09958 | purified furin, fluorogenic substrate cleavage | inhibition, % at 20 µM or 30 µM | 220,000 compounds, 0.061% hits | AID 463115; in the data active means inhibition above about 25%
FXIa inh 1536: inhibitors of human coagulation factor XIa. P03951. purified FXIa, Boc-Glu-Ala-Arg-AMC fluorogenic substrate. inhibition, % at 5 µM. 220,000 compounds, 0.14% hits;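 active means inhibition of at least 40%; inactive means inhibition below 40%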;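 further: fluorescence of freed AMC excited at 355 nm; 0% = enzyme without compound and 100% = no enzyme blank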
hK5 inh: kallikrein 5 (human) inhibition; 210,000 compounds, 0.59% hits; recombinant hK5, fluorogenic AMC substrate cleavage; inhibition, % at 5 µM; Q9Y337;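 active means inhibition of 40% or more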;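 further: 0% = enzyme controls without compound and 100% = no-enzyme blanks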
Target sequence (Q9Y337 67-293 limits assumed): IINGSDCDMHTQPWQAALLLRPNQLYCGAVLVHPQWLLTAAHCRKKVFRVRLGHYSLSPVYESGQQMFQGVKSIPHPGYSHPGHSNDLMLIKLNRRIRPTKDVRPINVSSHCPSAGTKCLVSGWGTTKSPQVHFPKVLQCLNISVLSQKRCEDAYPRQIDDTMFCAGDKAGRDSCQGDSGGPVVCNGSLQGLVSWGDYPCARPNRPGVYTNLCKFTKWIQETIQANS
thrombin 1536: thrombin (human) inhibition; alpha-thrombin, Boc-VPR-AMC fluorogenic substrate cleavage; AID 1046; 220,000 compounds, 0.26% hits; inhibition, % at 5 µM; P00734;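 active means inhibition at or above 40%; inactive means inhibition below 40%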;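 further: 0% = enzyme with no compound and 100% = wells without enzyme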
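Material: human alpha-thrombin enzyme / Medium: pH 7.5 Tris (50 mM) with NaCl 150 mM, Tween 20 0.05% / Compound: single-point dosing at 5 µM, 0.2% DMSO / Incubation: enzyme reaction carried out at room temperature / Detection: AMC fluorescence, 355/460 nm / Read-out basis: percent inhibition scaled between no-compound controls and no-enzyme blanks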
Biofilm kill mix: mixture kills Candida albicans biofilm cells; inhibition, % at 7.6 µM; C. albicans biofilm persisters + clotrimazole, fluorescence viability; primary screen in compound mixtures of four per well; AID 1242; 120,000 compounds, 0.02% hits;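 active means inhibition above 30.3% in the primary screen of four-compound pools, then above 30% when the compound was retested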;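 further: compounds exposed to preformed 24 h biofilms for 48 h; 0% = untreated biofilm control and 100% = clotrimazole plus chlorhexidine kill blank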
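Test system: C. albicans CAF4-2 wild-type biofilms; buffer or medium: RPMI/MOPS medium, pH 7.0; schedule: 24 h biofilm formation, then 48 h compound exposure, 37 °C; detection: Alamar Blue fluorescence; measure: percent inhibition of biofilm viability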
Numbers without * were called inactive; . = no result shown.

SMILES | FXIIa inh | Furin inhibitor | FXIa inh 1536 | hK5 inh | thrombin 1536 | Biofilm kill mix
Cc1cc(-c2n[nH]c(=S)n2/N=C/c2cc([N+](=O)[O-])ccc2Cl)n[nH]1 | 15 | -3 | 8 | 47* | 33 | 7
COc1ccc(-c2cc(C(F)(F)F)nc(S(=O)(=O)CCCC(=O)Nc3cccnc3Cl)n2)cc1OC | 5 | -19 | -3 | -1 | -2 | 23
N#Cc1sc2nc(-c3ccccc3)cc(C(F)(F)F)c2c1N | 23 | -6 | 26 | 24 | 50* | 9
Cc1ccc(Cn2c(SC(C)C(N)=O)nc3ccccc3c2=O)cc1 (centres undefined) | 4 | -24 | -8 | -3 | -19 | 24
CCOC(=O)/C(=N\Nc1cccc(C(F)(F)F)c1)N1CCOCC1 | 24 | -2 | 29 | 52* | 3 | 12
CNC(=O)CSc1nc2nc(C)cc(C)n2n1 | 17 | -15 | 0 | 3 | 2 | .
CCc1cccc(CC)c1NC(=O)c1cccc(N)c1 | 4 | -17 | -13 | -20 | 46* | .
CCCNc1cc(=O)n(C)c(=O)n1C | -7 | -26 | -12 | 5 | -7 | .
FC(F)(F)c1nnc2ccc(Sc3ccccn3)nn12 | 9 | -30 | -3 | 5 | -13 | 28
COc1ccc(C2=NN(C3=NN=C(N)Cc4ncnn43)C(O)(C(F)(F)F)C2)cc1 (centres undefined) | 6 | -22 | -7 | -18 | -5 | 7
COCCn1c(N)c(N(Cc2ccccc2)C(=O)C2CCCC2)c(=O)[nH]c1=O | 8 | -12 | 2 | 4 | -13 | 22
CCC(=O)c1ccccc1OCCSc1nc(C)cc(=O)[nH]1 | 0 | -19 | -2 | 146* | 2 | .
Clc1ccc(Oc2ncnc3oc(-c4ccccc4)cc23)cc1 | 33 | -14 | 18 | -4 | 3 | .
CCN(CC)CCCN(Cc1cc2cc3c(cc2[nH]c1=O)OCO3)C(=S)Nc1ccccc1OC | 38 | -13 | 35 | 52* | 45* | 26
CC12CCC(c3c(C(=O)Nc4nccs4)nn(-c4ccccc4)c31)C2(C)C (centres undefined) | 22 | -6 | 12 | 52* | 14 | .
Cc1onc(-c2ccccc2)c1CNS(=O)(=O)c1ccccc1 | 8 | -15 | 3 | -1 | -2 | 20
CCc1ccc(C(=O)COC(=O)c2nn(C)c(=O)c3ccccc23)cc1 | 2 | -19 | -3 | -3 | -6 | 11
CCn1cc(S(=O)(=O)CC(=O)Nc2ccc(OC)cc2)c2ccccc21 | 31 | -23 | 18 | 41* | 30 | .
COc1cccc(-c2nc3ccccc3c(=O)o2)c1 | 21 | -20 | -5 | 31 | 65* | .
CCN(CC)CCN1C(=O)c2ccccc2NC1c1ccccc1F (centres undefined) | 16 | -20 | 13 | 41* | 25 | 6
COC(=O)C1CC(=O)c2ccsc2C1 (centres undefined) | 9 | -6 | -1 | 30 | 49* | 7
CCOC(=O)C1=C(C)NC(=S)NC1c1ccsc1 (centres undefined) | 11 | -14 | 0 | 0 | -2 | 12
CC(CC(=O)O)CC(=O)Nc1cc(C(F)(F)F)cc(C(F)(F)F)c1 (centres undefined) | 25 | 1 | 23 | 50* | 4 | 13
O=C(COc1ccc(Cl)cc1Cl)c1ccc[nH]1 | 0 | -19 | 0 | 9 | -6 | 19
O=C(NCCc1nc2ccccc2[nH]1)c1ccco1 | 14 | -18 | 20 | 52* | 20 | .
SMILES | FXIIa inh | Furin inhibitor | FXIa inh 1536 | hK5 inh | thrombin 1536 | Biofilm kill mix
Cc1cc(C)n(CC(O)COc2c(C)cccc2C)n1 (centres undefined) | 7 | -6 | 5 | -7 | -6 | 7
CC(=O)c1c(N2CCC(C(N)=O)CC2)nc(=S)n(-c2ccccc2)c1C | 22 | -17 | 9 | 45* | 14 | .
O=C(O)CC(NC(=O)c1cccc([N+](=O)[O-])c1)c1ccc2c(c1)OCO2 (centres undefined) | 10 | -17 | 10 | 16 | -9 | 9
CCOc1ccc(/C=C(\C#N)C(=O)c2c(C)[nH]c3ccccc23)cc1OC | 14 | -1 | 6 | -11 | -5 | 16
COc1cccc(C(=O)N2CCSC2=S)c1 | 9 | -7 | 15 | 48* | 6 | .
COc1ccc(OC)c(/C=N/Nc2cc(C)nc(N3CCOCC3)n2)c1 | 40* | -5 | 34 | 58* | 13 | -5
Cc1nc(NCCc2ccccc2F)c(C#N)c(C)c1[N+](=O)[O-] | 25 | -17 | 14 | 25 | 46* | .
COCCCn1c(=O)/c(=C\c2ccccc2OC(C)C)s/c1=C(/C#N)C(=O)Nc1ccc(C(=O)O)cc1 | 49* | 10 | 28 | 38 | 8 | 10
CCOC(=O)C1CCN(c2c(NCCC(C)C)c(=O)c2=O)CC1 | 7 | -12 | 3 | 1 | -1 | 29
CC12COC3(C(=O)Nc4nccs4)CC1CCC32C (centres undefined) | 14 | -17 | 1 | 72* | 12 | .
CC(CO)(CO)NCc1ccc(-c2ccccc2)cc1 | 18 | -11 | 1 | 40 | 46* | 6
CNC(=O)c1c(N)sc2c1CCCCC2 | 10 | -27 | 3 | 2 | 2 | .
CCCNC(=O)c1nnsc1S(=O)(=O)c1ccc(Cl)cc1 | -8 | -21 | -2 | -7 | 0 | 34*
O=C(OCc1nnc(-c2ccc(Br)cc2)o1)c1cncc(Br)c1 | 4 | 0 | 1 | 0 | 5 | -7
Cc1cccc(N/C(N)=N/c2nc(C)cc(=O)[nH]2)c1 | 12 | -9 | 5 | 13 | 2 | 19
O=C(c1noc2c1CCc1ccccc1-2)N1CCOCC1 | -7 | -14 | -9 | 72* | 1 | .
N#C/C(=C\C1CC=CCC1)c1nc2ccccc2[nH]1 (centres undefined) | 10 | -26 | 4 | -2 | 1 | .
CCOc1cc(C(=O)Nn2cnnc2)cc(OCC)c1OCC | 11 | -25 | -4 | 3 | 2 | 15
Clc1ccc2oc(-c3ccccc3)cc(=NCCCN3CCOCC3)c2c1 | 17 | 12 | 10 | 34 | 52* | 17
CCOC(=O)c1c(C)nc(-c2ccccc2)nc1NC(=O)CC | 20 | -3 | 11 | 58* | 34 | .
Cc1ccc(S(=O)(=O)CC(c2ccccc2)N2CCCCC2)cc1 (centres undefined) | . | -34 | 5 | 3 | -1 | 0
Cc1ccc(C(=O)N/N=C(/CC(=O)c2cccs2)C(F)(F)F)cc1 | 24 | -29 | 27 | 2 | 11 | 25
COc1cc(/C=C(/C#N)C(=O)c2c(C)[nH]c3ccccc23)ccc1OCC#N | 25 | 12 | 22 | 42* | 14 | 9
CCc1sc(C(=O)NCCc2ccc(S(N)(=O)=O)cc2)cc1Br | 2 | -21 | -2 | -4 | -5 | 3
CCCNC(=O)C12CCC(C)(c3nc4cc(C)c(C)cc4nc31)C2(C)C (centres undefined) | -7 | -16 | -3 | -5 | -14 | 9
CCN(CC)CCN1C(=O)c2ccccc2NC1c1ccc(F)cc1 (centres undefined) | 4 | -35 | 0 | -72 | -3 | .
COc1ccc(OC)c2[nH]c(=O)c(CCNC(=O)c3cccs3)cc12 | 0 | -26 | -4 | -6 | 0 | 13
